The text below walks through data of ChEMBL document CHEMBL1641515, “Inhibition of secreted phospholipases A₂ by 2-oxoamides based on α-amino acids: Synthesis, in vitro evaluation and molecular docking calculations” (Bioorg Med Chem, 2011).

For orientation: inhibition means the drop in the measured response relative to a control, in per cent. Low readings indicate little suppression, high ones strong suppression. The term IC50 denotes the concentration that inhibits the measured activity by half. Lower therefore signals inhibition by little substance.

In assay [1] the target is T1, Phospholipase A2 group V (Homo sapiens) (UniProt P39877).
T1 sequence (whole entry): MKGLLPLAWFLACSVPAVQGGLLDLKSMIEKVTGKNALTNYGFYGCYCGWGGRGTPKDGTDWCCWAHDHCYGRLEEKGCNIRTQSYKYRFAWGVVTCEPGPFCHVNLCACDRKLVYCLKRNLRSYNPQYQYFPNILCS
The experiment in a line: Inhibition of human group 5 sPLA2 at […] by fluorescence assay.

Assay [2] addresses T2, Phospholipase A2, membrane associated (Homo sapiens, UniProt P14555).
T2 sequence (P14555 whole entry): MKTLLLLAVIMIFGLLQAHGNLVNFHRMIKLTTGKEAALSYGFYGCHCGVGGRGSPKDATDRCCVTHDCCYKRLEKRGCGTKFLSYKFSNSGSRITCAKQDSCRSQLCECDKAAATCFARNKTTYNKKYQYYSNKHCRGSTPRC
The assay is described as follows: Inhibition of human group 2A sPLA2 by fluorescence assay. In outline:
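Continuous fluorimetric assay with recombinant human GIIA sPLA2 (6 ng/well) on pyrPG vesicles, pH 8.0 Tris buffer with Ca2+, KCl and BSA. Readout at ex 342/em 395 nm, initial slopes. […] Nonlinear variable-slope sigmoidal fit gives IC50; mean of duplicate or triplicate analyses with SD.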

For assay [3], the target named is T3, Group 10 secretory phospholipase A2 (Homo sapiens) (UniProt O15496).
T3 sequence (whole entry): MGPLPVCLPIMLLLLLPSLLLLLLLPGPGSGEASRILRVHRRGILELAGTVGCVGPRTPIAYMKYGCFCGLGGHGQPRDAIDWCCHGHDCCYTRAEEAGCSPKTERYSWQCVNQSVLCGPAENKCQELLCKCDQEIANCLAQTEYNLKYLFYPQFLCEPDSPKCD
The assay is described as follows: Inhibition of human group 10 sPLA2 at […] by fluorescence assay.

The target of assay [4] is T4, Phospholipase A2, membrane associated (Homo sapiens) (UniProt P14555).
T4 sequence (whole entry): T2 sequence (P14555 whole entry)
The experiment in a line: Inhibition of human group 2A sPLA2 at […] by fluorescence assay.

Assay [5] concerns the target T5, Group 10 secretory phospholipase A2 (Homo sapiens, UniProt O15496).
T5 sequence (O15496 whole entry): T3 sequence (whole entry)
The assay is described as follows: Inhibition of human group 10 sPLA2 by fluorescence assay.

Assay [6] concerns the target T6, Phospholipase A2 group V (Homo sapiens, UniProt P39877).
T6 sequence (P39877 whole entry): T1 sequence (whole entry)
The assay is described as follows: Inhibition of human group 5 sPLA2 by fluorescence assay. In outline:
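Recombinant human GV sPLA2 (12.5 ng/well) with pyrPG vesicle substrate in Tris-HCl pH 8.0, KCl, CaCl2 and BSA. Monitored by fluorescence (342/395 nm), using initial slopes. […] IC50 by variable-slope sigmoidal regression on log concentration; duplicate or triplicate runs, mean with SD.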

For assay [7], the target named is T7, Phospholipase A2 group V (Mus musculus, UniProt P97391).
T7 sequence (P97391 whole entry): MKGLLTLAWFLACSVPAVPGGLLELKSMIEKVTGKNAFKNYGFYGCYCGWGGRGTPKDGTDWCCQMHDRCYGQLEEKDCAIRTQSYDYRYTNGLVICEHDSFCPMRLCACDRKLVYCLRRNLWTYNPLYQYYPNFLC
The experiment in a line: Inhibition of mouse group 5 sPLA2 by fluorescence assay.

Assay [8] has as its target T8, Phospholipase A2, membrane associated (Mus musculus, UniProt P31482).
T8 sequence (P31482 whole entry): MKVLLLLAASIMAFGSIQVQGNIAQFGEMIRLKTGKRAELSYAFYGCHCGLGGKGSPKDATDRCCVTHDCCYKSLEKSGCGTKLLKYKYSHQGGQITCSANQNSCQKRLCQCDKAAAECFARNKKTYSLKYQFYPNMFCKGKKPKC
The experiment in a line: Inhibition of mouse group 2A sPLA2 by fluorescence assay.

Assay [9] addresses T9, Group 10 secretory phospholipase A2 (Mus musculus) (UniProt Q9QXX3).
T9 sequence (whole entry): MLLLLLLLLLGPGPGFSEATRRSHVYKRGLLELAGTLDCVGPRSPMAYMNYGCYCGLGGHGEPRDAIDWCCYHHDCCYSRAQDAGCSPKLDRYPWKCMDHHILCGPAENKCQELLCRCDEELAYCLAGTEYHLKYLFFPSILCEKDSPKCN
The assay is described as follows: Inhibition of mouse group 10 sPLA2 by fluorescence assay. The following applies: concentration not given here. In outline:
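Mouse GX sPLA2, recombinant, 10.7 ng per well, in 50 mM Tris-HCl pH 8.0 with 50 mM KCl, 1 mM CaCl2 and BSA. Started with pyrPG vesicles and read at ex 342/em 395 nm. Percent inhibition from initial fluorescence slopes at five concentrations. IC50 from a variable-slope sigmoidal dose-response fit.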

Structures are written as SMILES.

In the case of `CCCCCCCCCCCCCCC(=O)C(=O)NCCCCC(=O)O`, the inhibition worked out at 49% in assay [1] and 7% in assay [3]. The molecule further yielded an IC50 in assay [2] of 11.7 µM.

Regarding `CCCCCCCCCCCCCCC(=O)C(=O)NCC(=O)OC`, the inhibition amounted to 3% in assay [4], 9% in assay [1] and 22% in assay [3].

On to `CCCCCCCCCCCCCCC(=O)C(=O)N[C@@H](Cc1ccccc1)C(=O)O`, for which the concentration for half-maximal inhibition (IC50) (in assay [5]; against Phospholipase A2 group V [6]; in [2]) was over 1.66 µM throughout.

In the case of `CCCCCCCCCCCCCCC(=O)C(=O)N[C@@H](CC(C)C)C(=O)O`, the IC50 at Phospholipase A2 group V [7] turned out to be 2.6 µM; against Phospholipase A2 group V [6], 0.44 µM; in assay [2], 0.3 µM; in [8], 0.18 µM. Moreover, the results for the inhibition in [3] and in assay [9] were 50% and 58%, respectively.

In the case of `CCCCCCCCCCCCCCC(=O)C(=O)NCCC(=O)O`, the inhibition in assay [1] amounted to 47%; in assay [3], 18%. In addition, the IC50 in assay [2] was 5.6 µM.

Turning to `CCCCCCCCCCCCCCCC(=O)N[C@@H](CC(C)C)C(=O)O`, the 50% inhibitory concentration (IC50) (against Phospholipase A2 group V [6]; in [2]) was over 1.66 µM in each case.

`CCCCCCCCCCCCCCC(=O)C(=O)NCC(=O)O`: the inhibition in assay [1] is 43%; in [3] it was 23%. The molecule further registered an IC50 in assay [2] of 4.2 µM.

`CCCCCCCCCCCCCCC(=O)C(=O)N[C@H](CC(C)C)C(=O)O`: the IC50 in assay [5] is over 1.66 µM; on Phospholipase A2 group V [6], 1.5 µM; in [2], 1.75 µM.
